Converted amounts (≈) assume the structure as drawn.
Columns and labels:
Streptococcus pneumoniae = test: Minimum inhibitory concentration against Streptococcus pneumoniae L 44; assay type: functional
How it was run: (§1)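 MIC (µg/mL) by microbroth dilution in Todd-Hewitt broth, final inoculum 10^4 cfu/mL, incubated 24 h at 37 °C in air.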

Streptococcus pyogenes [1] = test: Minimum inhibitory concentration of compound was determined against Streptococcus pyogenes L 49 in mouse; assay type: functional
[2] = test system: Staphylococcus haemolyticus; test: Minimum inhibitory concentration against Staphylococcus haemolyticus L 602; assay type: functional
How it was run: (§2)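 MIC (µg/mL) by microbroth dilution in Iso-Sensitest broth; final inoculum 10^4 cfu/mL; 24 h at 37 °C in air.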

Staphylococcus aureus = test: Minimum inhibitory concentration against Staphylococcus aureus L 165; assay type: functional; how it was run: as §2
Escherichia coli [3] = test: Minimum inhibitory concentration against Escherichia coli L 47; assay type: functional; how it was run: as §2
Proteus vulgaris [4] = test: Minimum inhibitory concentration against Proteus vulgaris ATCC 881; assay type: functional; how it was run: as §2
Enterococcus faecalis = test: Minimum inhibitory concentration against Enterococcus faecalis ATCC 7080; assay type: functional
How it was run: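 Microbroth dilution MIC (µg/mL), final inoculum 10^4 cfu/mL, incubated 24 h at 37 °C in air.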

[5] = Association constant to Ac2-L-Lys-D-Ala-D-Ala determined at pH 9; Value ranges from 5E4-7.5E4
Streptococcus pyogenes [6] = test: Minimum inhibitory concentration against Streptococcus pyogenes L 49; assay type: functional; how it was run: as §1
Streptococcus pyogenes [7] = test: Efficacy of compound administered subcutaneously against Streptococcus pyogenes L 49 Septicemia in mouse; assay type: functional; details: sc
How it was run: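 Mice were infected intraperitoneally with about 10^5 Strep. pyogenes L 49 cells, about 100 times the 50% lethal dose. Groups of 5–8 mice were treated once right after challenge, by the route stated in the line. ED50 (mg/kg) was derived from percentage survival at each dose on day 7 (Spearman-Kärber).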

[8] = test system: Staphylococcus epidermidis; test: Minimum inhibitory concentration against Staphylococcus epidermidis ATCC 12228; assay type: functional; how it was run: as §2
Pseudomonas aeruginosa [9] = test: Minimum inhibitory concentration against Pseudomonas aeruginosa ATCC 10145; assay type: functional; how it was run: as §2
Shigella dysenteriae = test: Minimum inhibitory concentration of compound was determined against Shigella dysentariae L155; assay type: functional
Serratia marcescens [10] = test: Minimum inhibitory concentration of compound was determined against Serratia marcescens L 1506; assay type: functional; how it was run: as §2
Bacteroides fragilis [11] = test: Minimum inhibitory concentration of compound was determined against Bacteroides fragilis L 1236; assay type: functional
How it was run: (§3)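 Microbroth dilution MIC (µg/mL) in Wilkins-Chalgren broth, final inoculum 10^5 cfu/mL, incubated 48 h in an anaerobic chamber.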

Pseudomonas aeruginosa [12] = test: Minimum inhibitory concentration of compound was determined against Pseudomonas aeruginosa L 1498; assay type: functional; how it was run: as §2
Bacteroides fragilis [13] = test: Minimum inhibitory concentration of compound was determined against Bacteroides fragilis L 1010; assay type: functional; how it was run: as §3
Klebsiella pneumoniae [14] = test: Minimum inhibitory concentration of compound was determined against Klebsiella pneumoniae L 1499; assay type: functional; how it was run: as §2
Pseudomonas aeruginosa [15] = test: Minimum inhibitory concentration of compound was determined against Pseudomonas aeruginosa L 1138; assay type: functional; how it was run: as §2
Shigella sonnei = test: Minimum inhibitory concentration of compound was determined against Shigella sonnei L 363; assay type: functional; how it was run: as §2
Escherichia coli [16] = test: Minimum inhibitory concentration of compound was determined against Escherichia coli L 1513; assay type: functional; how it was run: as §2
Bacteroides fragilis [17] = test: Minimum inhibitory concentration of compound was determined against Bacteroides fragilis L 1011; assay type: functional; how it was run: as §3
Escherichia coli [18] = test: Minimum inhibitory concentration of compound was determined against Escherichia coli L 1347; assay type: functional; how it was run: as §2
Escherichia coli [19] = test: Minimum inhibitory concentration of compound was determined against Escherichia coli L 1536; assay type: functional; how it was run: as §2
Escherichia coli [20] = test: Minimum inhibitory concentration of compound was determined against Escherichia coli L 1484; assay type: functional; how it was run: as §2
Proteus mirabilis [21] = test: Minimum inhibitory concentration of compound was determined against Proteus mirabilis L 1356; assay type: functional; how it was run: as §2
Proteus mirabilis [22] = test: Minimum inhibitory concentration of compound was determined against Proteus mirabilis L 1157; assay type: functional; how it was run: as §2
Serratia marcescens [23] = test: Minimum inhibitory concentration of compound was determined against Serratia marcescens L 1488; assay type: functional; how it was run: as §2
Pseudomonas aeruginosa [24] = test: Minimum inhibitory concentration of compound was determined against Pseudomonas aeruginosa L 1348; assay type: functional; how it was run: as §2
Enterobacter cloacae [25] = test: Minimum inhibitory concentration of compound was determined against Enterobacter cloacae L 1485; assay type: functional; how it was run: as §2
Salmonella typhimurium = test: Minimum inhibitory concentration of compound was determined against Salmonella Typhimurium L 35; assay type: functional, Salmonella enterica subsp. enterica serovar Typhimurium; details: Salmonella enterica; how it was run: as §2
Proteus vulgaris [26] = test: Minimum inhibitory concentration of compound was determined against Proteus vulgaris L 1539; assay type: functional; how it was run: as §2
Escherichia coli [27] = test: Minimum inhibitory concentration of compound was determined against Escherichia coli L 1153; assay type: functional; how it was run: as §2
Enterobacter cloacae [28] = test: Minimum inhibitory concentration of compound was determined against Enterobacter cloacae L 1504; assay type: functional; how it was run: as §2
Pseudomonas aeruginosa [29] = test: Minimum inhibitory concentration of compound was determined against Pseudomonas aeruginosa L 1533; assay type: functional; how it was run: as §2
Klebsiella pneumoniae [30] = test: Minimum inhibitory concentration of compound was determined against Klebsiella pneumoniae L 1481; assay type: functional; how it was run: as §2
Escherichia coli [31] = test: Minimum inhibitory concentration of compound was determined against Escherichia coli L 1572; assay type: functional; how it was run: as §2
Escherichia coli [32] = test: Efficacy of compound administered intravenously against Escherichia coli L 47 Septicemia in mouse; assay type: functional; details: iv
How it was run: (§4)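 Mouse septicemia from intraperitoneal injection of about 10^4 cells of E. coli L 47, about 100 times the 50% lethal dose. Groups of five to eight mice each got a single dose immediately after infection, by the route stated in the line. ED50 in mg/kg was calculated from percent survivors at each dose on day 7 (Spearman-Kärber).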

Escherichia coli [33] = test: Efficacy of compound administered subcutaneously against Escherichia coli L 47 Septicemia in mouse; assay type: functional; details: sc; how it was run: as §4
Mus musculus = organism: Mus musculus; test: Number of mouse survivors to that of treated with compound; 6 out of 8 survived; assay type: functional

Structure (SMILES)	MIC (Streptococcus pneumoniae) [µg/mL]	MIC (Streptococcus pyogenes [1]) [µg/mL]	MIC [2] [µg/mL]	MIC (Staphylococcus aureus) [µg/mL]	MIC (Escherichia coli [3]) [µg/mL]	MIC (Proteus vulgaris [4]) [µg/mL]	MIC (Enterococcus faecalis) [µg/mL]	Ka [5] [M⁻¹]	MIC (Streptococcus pyogenes [6]) [µg/mL]	ED50 (Streptococcus pyogenes [7]) [mg/kg]	MIC [8] [µg/mL]	MIC (Pseudomonas aeruginosa [9]) [µg/mL]	MIC (Shigella dysenteriae) [µg/mL]	MIC (Serratia marcescens [10]) [µg/mL]	MIC (Bacteroides fragilis [11]) [µg/mL]	MIC (Pseudomonas aeruginosa [12]) [µg/mL]	MIC (Bacteroides fragilis [13]) [µg/mL]	MIC (Klebsiella pneumoniae [14]) [µg/mL]	MIC (Pseudomonas aeruginosa [15]) [µg/mL]	MIC (Shigella sonnei) [µg/mL]	other results
NCCCNCCCCNCCCNC(=O)[C@H]1NC(=O)[C@H]2NC(=O)[C@H](NC(=O)[C@@H]3NC(=O)[C@H]4NC(=O)[C@@H](Cc5ccc(c(Cl)c5)Oc5cc3cc(c5O)Oc3ccc(cc3Cl)[C@H]2O)NC(=O)[C@H](N)c2ccc(O)c(c2)Oc2cc(O)cc4c2)c2ccc(O)c(c2)-c2c(O)cc(O)cc21	0.125 (≈ 0.0904 µM)	0.06 (≈ 0.0434 µM)	0.125 (≈ 0.0904 µM)	0.063 (≈ 0.0455 µM)	2 (≈ 1.45 µM)	64 (≈ 46.3 µM)	0.125 (≈ 0.0904 µM)	75000	0.063 (≈ 0.0455 µM)	0.41	0.063 (≈ 0.0455 µM)	8 (≈ 5.78 µM)	–	–	–	–	–	–	–	–	–
CNCCCN(C)C(=O)[C@H]1NC(=O)[C@H]2NC(=O)[C@H](NC(=O)[C@@H]3NC(=O)[C@H]4NC(=O)[C@@H](Cc5ccc(c(Cl)c5)Oc5cc3cc(c5O)Oc3ccc(cc3Cl)[C@H]2O)NC(=O)[C@H](N)c2ccc(O)c(c2)Oc2cc(O)cc4c2)c2ccc(O)c(c2)-c2c(O)cc(O)cc21	0.125 (≈ 0.0974 µM)	0.06 (≈ 0.0468 µM)	0.063 (≈ 0.0491 µM)	0.063 (≈ 0.0491 µM)	2 (≈ 1.56 µM)	32 (≈ 24.9 µM)	0.125 (≈ 0.0974 µM)	–	0.063 (≈ 0.0491 µM)	1.25	0.063 (≈ 0.0491 µM)	16 (≈ 12.5 µM)	4 (≈ 3.12 µM)	32 (≈ 24.9 µM)	64 (≈ 49.9 µM)	128 (≈ 99.8 µM)	32 (≈ 24.9 µM)	32 (≈ 24.9 µM)	64 (≈ 49.9 µM)	8 (≈ 6.23 µM)	MIC (Escherichia coli [16]): 8 µg/mL (≈ 6.23 µM); MIC (Bacteroides fragilis [17]): 32 µg/mL (≈ 24.9 µM); MIC (Escherichia coli [18]): 8 µg/mL (≈ 6.23 µM); MIC (Escherichia coli [19]): 8 µg/mL (≈ 6.23 µM); MIC (Escherichia coli [20]): 16 µg/mL (≈ 12.5 µM); MIC (Proteus mirabilis [21]): 32 µg/mL (≈ 24.9 µM); MIC (Proteus mirabilis [22]): 64 µg/mL (≈ 49.9 µM); MIC (Serratia marcescens [23]): 16 µg/mL (≈ 12.5 µM); MIC (Pseudomonas aeruginosa [24]): 16 µg/mL (≈ 12.5 µM); MIC (Enterobacter cloacae [25]): 32 µg/mL (≈ 24.9 µM); MIC (Salmonella typhimurium): 16 µg/mL (≈ 12.5 µM); MIC (Proteus vulgaris [26]): 128 µg/mL (≈ 99.8 µM); MIC (Escherichia coli [27]): 4 µg/mL (≈ 3.12 µM); MIC (Enterobacter cloacae [28]): 32 µg/mL (≈ 24.9 µM); MIC (Pseudomonas aeruginosa [29]): 128 µg/mL (≈ 99.8 µM); MIC (Klebsiella pneumoniae [30]): 16 µg/mL (≈ 12.5 µM); MIC (Escherichia coli [31]): 8 µg/mL (≈ 6.23 µM)
NCCCNCCCNCCCNC(=O)[C@H]1NC(=O)[C@H]2NC(=O)[C@H](NC(=O)[C@@H]3NC(=O)[C@H]4NC(=O)[C@@H](Cc5ccc(c(Cl)c5)Oc5cc3cc(c5O)Oc3ccc(cc3Cl)[C@H]2O)NC(=O)[C@H](N)c2ccc(O)c(c2)Oc2cc(O)cc4c2)c2ccc(O)c(c2)-c2c(O)cc(O)cc21	0.125 (≈ 0.0913 µM)	0.06 (≈ 0.0438 µM)	0.063 (≈ 0.046 µM)	0.063 (≈ 0.046 µM)	0.5 (≈ 0.365 µM)	64 (≈ 46.7 µM)	0.25 (≈ 0.183 µM)	75000	0.063 (≈ 0.046 µM)	0.72	0.016 (≈ 0.0117 µM)	2 (≈ 1.46 µM)	1 (≈ 0.73 µM)	8 (≈ 5.84 µM)	128 (≈ 93.5 µM)	64 (≈ 46.7 µM)	16 (≈ 11.7 µM)	8 (≈ 5.84 µM)	32 (≈ 23.4 µM)	2 (≈ 1.46 µM)	ED50 (Escherichia coli [32]): < 40 mg/kg; ED50 (Escherichia coli [33]): > 200 mg/kg; Survivors (Mus musculus): 6; MIC (Escherichia coli [16]): 2 µg/mL (≈ 1.46 µM); MIC (Bacteroides fragilis [17]): 32 µg/mL (≈ 23.4 µM); MIC (Escherichia coli [18]): 4 µg/mL (≈ 2.92 µM); MIC (Escherichia coli [19]): 2 µg/mL (≈ 1.46 µM); MIC (Escherichia coli [20]): 2 µg/mL (≈ 1.46 µM); MIC (Proteus mirabilis [21]): 32 µg/mL (≈ 23.4 µM); MIC (Proteus mirabilis [22]): 128 µg/mL (≈ 93.5 µM); MIC (Serratia marcescens [23]): 8 µg/mL (≈ 5.84 µM); MIC (Pseudomonas aeruginosa [24]): 4 µg/mL (≈ 2.92 µM); MIC (Enterobacter cloacae [25]): 4 µg/mL (≈ 2.92 µM); MIC (Salmonella typhimurium): 4 µg/mL (≈ 2.92 µM); MIC (Proteus vulgaris [26]): 32 µg/mL (≈ 23.4 µM); MIC (Escherichia coli [27]): 1 µg/mL (≈ 0.73 µM); MIC (Enterobacter cloacae [28]): 8 µg/mL (≈ 5.84 µM); MIC (Pseudomonas aeruginosa [29]): 64 µg/mL (≈ 46.7 µM); MIC (Klebsiella pneumoniae [30]): 4 µg/mL (≈ 2.92 µM); MIC (Escherichia coli [31]): 2 µg/mL (≈ 1.46 µM)
NCCCNCCNCCCNC(=O)[C@H]1NC(=O)[C@H]2NC(=O)[C@H](NC(=O)[C@@H]3NC(=O)[C@H]4NC(=O)[C@@H](Cc5ccc(c(Cl)c5)Oc5cc3cc(c5O)Oc3ccc(cc3Cl)[C@H]2O)NC(=O)[C@H](N)c2ccc(O)c(c2)Oc2cc(O)cc4c2)c2ccc(O)c(c2)-c2c(O)cc(O)cc21	0.125 (≈ 0.0922 µM)	0.06 (≈ 0.0443 µM)	0.125 (≈ 0.0922 µM)	0.125 (≈ 0.0922 µM)	2 (≈ 1.48 µM)	64 (≈ 47.2 µM)	0.125 (≈ 0.0922 µM)	75000	0.063 (≈ 0.0465 µM)	2.87	0.063 (≈ 0.0465 µM)	16 (≈ 11.8 µM)	–	–	–	–	–	–	–	–	–

Source: ChEMBL document CHEMBL1125337, “Synthesis and antibacterial activity of a series of basic amides of teicoplanin and deglucoteicoplanin with polyamines” (J Med Chem, 1992)
